Common to all, as to details: in vivo
The species entered for series [1] is Mus musculus. Put plainly: Biodistribution of [225Ac]-labeled compound in normal mice blood after 120 hr. The class given is ADME, organism-based.
The species entered for series [2] is Mus musculus. Put plainly: Biodistribution of [225Ac]-labeled compound in normal mice blood after 1 hr. The format is ADME, organism-based.
Series [3] is filed under the species Mus musculus. The series is described as follows: Biodistribution of [225Ac]-labeled compound in normal mice blood after 24 hr. The class given is ADME, organism-based.
The species named for series [4] is Mus musculus. The series is described as follows: Biodistribution of [225Ac]-labeled compound in normal mice blood after 4 hr. The format is ADME, organism-based.
For series [5], the species on record is Mus musculus. Put plainly: Biodistribution of [225Ac]-labeled compound in normal mice bone after 120 hr. The format is ADME, organism-based, Bone element.
The species named for series [6] is Mus musculus. Put plainly: Biodistribution of [225Ac]-labeled compound in normal mice bone after 1 hr. The format is ADME, organism-based, Bone element.
Series [7] is filed under the species Mus musculus. The series is described as follows: Biodistribution of [225Ac]-labeled compound in normal mice bone after 24 hr. The class given is ADME, organism-based, Bone element.
For series [8], the species on record is Mus musculus. Put plainly: Biodistribution of [225Ac]-labeled compound in normal mice bone after 4 hr. The format is ADME, organism-based, Bone element.
For series [9], the species on record is Mus musculus. Put plainly: Biodistribution of [225Ac]-labeled compound in normal mice heart after 120 hr. The class given is ADME, organism-based.
The species entered for series [10] is Mus musculus. The series is described as follows: Biodistribution of [225Ac]-labeled compound in normal mice heart after 1 hr. The class given is ADME, organism-based.
The species entered for series [11] is Mus musculus. The series is described as follows: Biodistribution of [225Ac]-labeled compound in normal mice heart after 24 hr. The class given is ADME, organism-based.
For series [12], the species on record is Mus musculus. Put plainly: Biodistribution of [225Ac]-labeled compound in normal mice heart after 4 hr. The format is ADME, organism-based.
The species entered for series [13] is Mus musculus. The series is described as follows: Biodistribution of [225Ac]-labeled compound in normal mice kidney after 1 hr. The class given is ADME, organism-based.
The species entered for series [14] is Mus musculus. Put plainly: Biodistribution of [225Ac]-labeled compound in normal mice kidney after 24 hr. The class given is ADME, organism-based.
The species named for series [15] is Mus musculus. Put plainly: Biodistribution of [225Ac]-labeled compound in normal mice kidney after 4 hr. The class given is ADME, organism-based. Summed up:
(§1)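 Normal female BALB/c mice received 2.5 µCi of 225Ac complex in 200 µL MES buffer (pH 6.2) by tail-vein injection. All complexes except Ac-acetate were Chelex-purified (0.1 M NH4OAc, pH 5.0) beforehand. Three to five animals were killed per time point. Tissues were weighed and counted for 225Ac 4 h later to allow nuclear equilibration, against external standards from the dose dilutions. Results are expressed as %ID/g.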

Series [16] is filed under the species Mus musculus. Put plainly: Biodistribution of [225Ac]-labeled compound in normal mice liver after 120 hr. The class given is ADME, organism-based.
For series [17], the species on record is Mus musculus. The series is described as follows: Biodistribution of [225Ac]-labeled compound in normal mice liver after 1 hr. The format is ADME, organism-based.
Series [18] is filed under the species Mus musculus. The series is described as follows: Biodistribution of [225Ac]-labeled compound in normal mice liver after 24 hr. The format is ADME, organism-based.
Series [19] is filed under the species Mus musculus. Put plainly: Biodistribution of [225Ac]-labeled compound in normal mice liver after 4 hr. The class given is ADME, organism-based.
The species named for series [20] is Mus musculus. Put plainly: Biodistribution of [225Ac]-labeled compound in normal mice spleen after 120 hr. The class given is ADME, organism-based.
The species named for series [21] is Mus musculus. Put plainly: Biodistribution of [225Ac]-labeled compound in normal mice spleen after 1 hr. The format is ADME, organism-based.
For series [22], the species on record is Mus musculus. Put plainly: Biodistribution of [225Ac]-labeled compound in normal mice spleen after 24 hr. The class given is ADME, organism-based.
The species entered for series [23] is Mus musculus. The series is described as follows: Biodistribution of [225Ac]-labeled compound in normal mice spleen after 4 hr. The format is ADME, organism-based.
Series [24] is filed under the species Mus musculus. Put plainly: (§2) Biodistribution of [225Ac]-labeled compound in normal mice kidney after 120 hr. The class given is ADME, organism-based. An outline of the steps:
as §1

Series [25] is filed under the species Mus musculus. The description is as §2. The format is ADME, organism-based. This is another data set of the same source.

In the case of `O=C(O)CN(CC(=O)O)[C@H](Cc1ccc([N+](=O)[O-])cc1)CN(CC(=O)O)[C@@H]1CCCC[C@H]1N(CC(=O)O)CC(=O)O`, the ID/g is recorded as under 0.01% in the series listed under Mus musculus [1]; 0.86% in the series listed under Mus musculus [2]; under 0.01% in the series filed under Mus musculus [3]; under 0.01% in the series filed under Mus musculus [4]; 4.18% in the series listed under Mus musculus [5]; 4.34% in the series filed under Mus musculus [6]. Besides, the ID/g in the series filed under Mus musculus [7] amounted to 4.65%; in the series filed under Mus musculus [8], 4.44%; in the series filed under Mus musculus [9] it was 0.6%; in the series filed under Mus musculus [10] it was 1.99%; in the series filed under Mus musculus [11], 0.43%; in the series listed under Mus musculus [12], 1.51%. In addition, the ID/g in the series listed under Mus musculus [13] turned out to be 4.55%; in the series listed under Mus musculus [14], 1.71%; in the series filed under Mus musculus [15], 3.36%; in the series listed under Mus musculus [16], 23.9%; in the series filed under Mus musculus [17], 8.85%; in the series listed under Mus musculus [18], 12.8%. The ID/g in the series listed under Mus musculus [19] stood at 12.9%; in the series listed under Mus musculus [20], 5.41%; in the series listed under Mus musculus [21] it was 0.71%; in the series listed under Mus musculus [22] it was 0.63%; in the series listed under Mus musculus [23], 0.4%; in the series filed under Mus musculus [24] it was 1.51%.

On to `O=C(O)CN1CCN(CC(=O)O)CCN(CC(=O)O)CCN(CC(=O)O)CCN(CC(=O)O)CC1`, for which the ID/g in the series filed under Mus musculus [1] is on record as under 0.01%; in the series listed under Mus musculus [2], 1.33%; in the series listed under Mus musculus [3], under 0.01%; in the series listed under Mus musculus [4] it was under 0.01%; in the series filed under Mus musculus [5], 1.6%; in the series filed under Mus musculus [6], 1.75%. The ID/g is on record as 1.51% in the series filed under Mus musculus [7]; 1.6% in the series listed under Mus musculus [8]; 0.39% in the series filed under Mus musculus [9]; 2.65% in the series filed under Mus musculus [10]; 0.68% in the series filed under Mus musculus [11]; 2.34% in the series filed under Mus musculus [12]. Moreover, the ID/g in the series filed under Mus musculus [13] was found to be 5.6%; in the series filed under Mus musculus [14], 1.64%; in the series listed under Mus musculus [15], 3.47%; in the series listed under Mus musculus [16], 22.3%; in the series listed under Mus musculus [17], 12%; in the series filed under Mus musculus [18] it was 14.7%. The ID/g is listed as 16.4% in the series filed under Mus musculus [19]; 1.63% in the series filed under Mus musculus [20]; 0.83% in the series filed under Mus musculus [21]; 0.8% in the series filed under Mus musculus [22]; 0.59% in the series listed under Mus musculus [23]; 1.28% in the series listed under Mus musculus [24].

On to `O=C(O)CN1CCN(CC(=O)O)CCN(CC(=O)O)CCN(CC(=O)O)CCN(CC(=O)O)CCN(CC(=O)O)CC1`, for which the ID/g in the series filed under Mus musculus [1] is recorded as under 0.01%; in the series listed under Mus musculus [2], 0.03%; in the series listed under Mus musculus [3], under 0.01%; in the series filed under Mus musculus [4], under 0.01%; in the series listed under Mus musculus [5] it was 0.02%; in the series filed under Mus musculus [6], 0.06%. Further, the ID/g in the series listed under Mus musculus [7] is on record as under 0.01%; in the series listed under Mus musculus [8], 0.025%; in the series listed under Mus musculus [9], 0.03%; in the series filed under Mus musculus [10] it was 0.06%; in the series filed under Mus musculus [11], under 0.01%; in the series listed under Mus musculus [12], 0.032%. Moreover, the ID/g in the series listed under Mus musculus [25] is 0.25%; in the series listed under Mus musculus [13] it was 0.72%; in the series filed under Mus musculus [14], 0.43%; in the series filed under Mus musculus [15], 0.71%; in the series listed under Mus musculus [16], 0.26%; in the series listed under Mus musculus [17] it was 0.17%. The ID/g in the series filed under Mus musculus [18] came to 0.19%; in the series listed under Mus musculus [19], 0.23%; in the series filed under Mus musculus [20] it was 0.03%; in the series listed under Mus musculus [21] it was 0.05%; in the series filed under Mus musculus [22] it was 0.03%; in the series listed under Mus musculus [23] it was 0.027%.

As for `O=C(O)CN1CCN(CC(=O)O)CCN(CC(=O)O)C(Cc2ccc([N+](=O)[O-])cc2)CN(CC(=O)O)CC1` (stereo unspecified), the ID/g in the series filed under Mus musculus [1] is under 0.01%; in the series filed under Mus musculus [2] it was 0.24%; in the series filed under Mus musculus [3] it was under 0.01%; in the series filed under Mus musculus [4], under 0.01%; in the series filed under Mus musculus [5] it was 2.87%; in the series listed under Mus musculus [6] it was 1.54%. In addition, the ID/g is listed as 0.98% in the series listed under Mus musculus [7]; 1.76% in the series filed under Mus musculus [8]; 0.11% in the series listed under Mus musculus [9]; 0.16% in the series filed under Mus musculus [10]; 0.04% in the series listed under Mus musculus [11]; 0.12% in the series filed under Mus musculus [12]. Besides, the ID/g in the series filed under Mus musculus [25] is on record as 0.27%; in the series listed under Mus musculus [13], 1.23%; in the series listed under Mus musculus [14] it was 0.48%; in the series listed under Mus musculus [15], 0.8%; in the series listed under Mus musculus [16], 3.29%; in the series filed under Mus musculus [17], 1.15%. Besides, the ID/g in the series listed under Mus musculus [18] is on record as 1.29%; in the series filed under Mus musculus [19], 2.04%; in the series filed under Mus musculus [20] it was 0.03%; in the series filed under Mus musculus [21], 0.06%; in the series listed under Mus musculus [22], 0.03%; in the series listed under Mus musculus [23], 0.04%.

Values taken from ChEMBL document CHEMBL1132327, “Improved in vivo stability of actinium-225 macrocyclic complexes” (J Med Chem, 1999).
